Compound activity from PubChem BioAssay.
FAK inh = FAK (human) kinase inhibition; inhibition, %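 (tested at 7 µM)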; Q05397; hit rate 0.84% among 97,000; biochemical FAK kinase activity assay; in the data active = inhibition above about 19%;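 note: 0% = DMSO and 100% = reference compound high control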
IL1B NFkB inh = blocks IL-1B driven NFkB nuclear translocation in HUVEC cells; hit rate 0.43% among 94,000; inhibition, % at 2 µM; HUVEC IL-1B NFkB p65 nuclear translocation imaging;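 active = inhibition above about 30% together with a positive call from visual inspection of the well image, limit read from the data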;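 note: nuclear over cytoplasmic p65 intensity ratio measured by imaging; 0% = IL-1B stimulated DMSO wells and 100% = unstimulated DMSO wells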
Measles CPE = protection of cells from measles virus | Measles virus-infected cells, CPE protection, absorbance | protection (pct of control), % at 4 µM | hit rate 1.5% among 140,000 | AID 841; in the data active = protection mostly above about 24%, no sharp cut-off; inactive = mostly below about 26%
HUVEC tox IL1B = toxic to HUVEC cells under IL-1B stimulation | HUVEC cell count loss, Hoechst imaging, IL-1B stimulated | cell count reduction, % at 2 µM | hit rate 0.41% among 94,000;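 active = cell count reduction more than 3 SD above the screen-wide mean, cut at about 70% in these data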;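 note: normalized per plate to untreated control cells as the no-loss baseline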
Rev-RRE block = disrupts HIV-1 Rev binding to RRE RNA | Rev peptide-RRE RNA binding, FRET | inhibition, % at 8 µM | hit rate 0.79% among 97,000;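 active = inhibition above the screen-wide mean plus 3 SD, cut at about 35% in these data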;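 note: 0% = median DMSO wells and 100% = median Neomycin B control wells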
Target sequence (P05866 whole entry, looked up): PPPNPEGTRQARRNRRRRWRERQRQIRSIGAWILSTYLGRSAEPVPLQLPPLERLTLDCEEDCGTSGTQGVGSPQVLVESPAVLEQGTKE
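Assay system: Rev peptide and RRE RNA, both fluorescently labelled; times: 5 min preincubation and 15 min binding, 25 °C; detection: FRET, ex 480 nm, em 540 and 671 nm; read-out basis: % inhibition from 671/540 nm acceptor-to-donor ratio, scaled between controls; benchmarks: DMSO low control, neomycin B high control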
IL1B NFkB pot = enhances IL-1B driven NFkB nuclear translocation. HUVEC IL-1B NFkB p65 nuclear translocation imaging. activation, % at 2 µM. hit rate 0.3% among 94,000;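 active = activation above 40%, about the mean plus 3 SD, also judged a hit on visual image review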;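 note: percent activation is computed from the nuclear over cytoplasmic p65 intensity ratio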
* hit, by the source's call; u = inconclusive; x = no result shown; [ ] = dose if it differs, or a comment. Hits are enriched below; roughly 3.3% of the tested compounds scored in any of these assays.

SMILES	FAK inh	IL1B NFkB inh	Measles CPE	HUVEC tox IL1B	Rev-RRE block	IL1B NFkB pot
COc1ccc(C(=O)COC(=O)CN2C(=O)C3C4C=CC(C5CC45)C3C2=O)cc1 (stereo not given)	x	x	3	x	x	x
CC12C=CC3(O1)C(C(=O)N(c1cccnc1)C3C(=O)NC1CCCCC1)C2C(=O)Nc1ccccc1 (stereo not given)	0	31*	26	-31	8	-31
C=CCNC(=O)c1onc(CSc2cc(C)ccc2C)c1C(=O)O	-7	-25	34*	-16	0	25
CCOc1ccc(/C=C/[N+](=O)[O-])c2ccccc12	0	61*	1	-54	34	-61
O=C(NN=C1CCCCCCC1)C(=O)NC1CCCCC1	2	5	6	-72	-2	-5
O=C(C1=C[C@@H]2[C@H]3C(=O)N(c4ccc(Cl)cc4)C(=O)[C@H]3[C@@H](C(=O)c3ccc(Cl)cc3)N2C=C1)c1ccccc1	x	x	2	x	x	x
O=C(Cn1cnc2ccc(Cl)cc2c1=O)c1cccs1	-5	5	52*	5	3	-5
CCCc1oc(C(=O)O)cc1CN1CCOCC1	-3	32*	34*	14	11	-32
COc1cc(/C=C2\SC(=Nc3ccccc3)N(CCc3c[nH]c4ccccc34)C2=O)ccc1OC(C)C(=O)O (stereo not given)	x	x	9	x	x	x
COc1cc(NC(=O)Cn2c(=O)n(-c3cccc(C)c3)c(=O)c3c(C)c(C)sc32)cc(OC)c1	x	x	12	x	x	x
CCc1ccc(CN(C)CC(=O)Nc2sccc2C#N)cc1	x	x	3	x	x	x
COc1ccc(C2CC3(CC(C)(C)NC(SC)=N3)Oc3cc(O)cc(C)c32)cc1 (stereo not given)	x	x	22	x	x	x
O=c1c(O)c(-c2cccs2)oc2ccc(Cl)cc12	9	-5	9	5	102*[fluorescence artefact?]	5
O=C(CCCC(=O)N(CC(=O)NC1CCCC1)Cc1ccc(F)cc1)Nc1ccccn1	-1	-11	16	10	2	11
O=C(Nc1cccc(Cl)c1)Nc1cccc(Cl)c1	1	-8	12	-17	5	8
CCCCCn1c(SCC(=O)OCC)nc2cc(C(=O)NCc3ccco3)ccc2c1=O	4	-1	9	1	8	1
COc1cc(/C=N/OCC(=O)Nc2cc(C)on2)ccc1OCc1ccccc1	x	x	75*	x	x	x
CCNC(=O)/C(=C/c1ccco1)NC(=O)/C=C/c1ccccc1	-5	-9	1	-48	5	9
CC(C(=O)Nc1ncn[nH]1)N1C(=O)c2ccccc2C1=O (stereo not given)	0	-23	14	83*	7	23
CC(C)CCNC(=O)CCSCCC(=O)NCCC(C)C	x	x	7	x	x	x
O=C1N=C(N2CCCC2)CN1c1ccccc1	x	x	5	x	x	x
COc1ccc(C(=O)N(NC(=O)Oc2ccccc2)C(C)(C)C)cc1	x	x	18	x	x	x
N#CC1=C(N)SC(N)=C(C#N)C1Cc1ccccc1	1	5	12	3	47*	-5
CCOC(=O)CC(=O)CSc1nc(-c2ccc3c(c2)OCO3)cc(C(F)(F)F)c1C#N	-3	-6	4	-3	61*	5
CC1(C)CC(=O)C2=C(C1)Nc1ccccc1NC2c1ccccn1 (stereo not given)	x	x	5	x	x	x
SMILES	FAK inh	IL1B NFkB inh	Measles CPE	HUVEC tox IL1B	Rev-RRE block	IL1B NFkB pot
Cc1ccc(S(=O)(=O)NCc2ccncc2)cc1	-1	-5	11	-9	0	5
Cc1ccc(Nc2nc(CSc3nnc(-c4ccc(F)cc4)n3C)cs2)cc1	x	x	15	x	x	x
O=C1CC(N2CCOCC2)C(=O)N1Cc1ccc(N2CCCC2=O)cc1 (stereo not given)	0	-42	42*	16	4	u
COCCNC(=O)C1(C)C=CC2(CCCCC2)N1C(=O)c1ccccc1 (stereo not given)	x	x	22*	x	x	x
CC(C)(C)NC(=O)C(c1cccs1)N(CC1CCCO1)C(=O)Cn1nnc(-c2cccs2)n1 (stereo not given)	-3	-48	2	-8	6	48*
O=C(/C=C/c1cccs1)Nc1cccc(NC(=O)/C=C/c2cccs2)n1	x	x	90*	x	x	x
Cc1cc(C)nc(NS(=O)(=O)c2ccc(NC(=O)C3(c4ccccc4)CCCC3)cc2)n1	x	x	5	x	x	x
